{"source": "ChEMBL document CHEMBL1667739", "about": "“Pitiprolamide, a proline-rich dolastatin 16 analogue from the marine cyanobacterium Lyngbya majuscula from Guam” (J Nat Prod, 2011)", "assay_type_in_all_cases": "functional", "conditions_in_all_cases": "ATCC 25177, 288 h, read-out: DIZ", "key": {"[1]": {"test_system": "Mycobacterium tuberculosis", "assay": "Antimycobacterial activity against Mycobacterium tuberculosis ATCC 25177 at 5 ug after 12 days by disc diffusion assay", "procedure,_shortened": "(§1)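 Compound dissolved in EtOH and loaded onto sterile filter-paper discs. Dried discs were placed on an inoculated agar plate and incubated 12 days at 37 °C. The diameter of the inhibition zone was then measured.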"}, "[2]": {"test_system": "Mycobacterium tuberculosis", "assay": "Antimycobacterial activity against Mycobacterium tuberculosis ATCC 25177 at 10 ug after 12 days by disc diffusion assay", "procedure,_shortened": "as §1"}, "[3]": {"test_system": "Mycobacterium tuberculosis", "assay": "Antimycobacterial activity against Mycobacterium tuberculosis ATCC 25177 at 1 ug after 12 days by disc diffusion assay", "procedure,_shortened": "as §1"}}}
{"smiles": "CN[C@@H]1[C@H](O[C@H]2[C@H](O[C@H]3[C@H](O)[C@@H](O)[C@H](N=C(N)N)[C@@H](O)[C@@H]3N=C(N)N)O[C@@H](C)[C@]2(O)C=O)O[C@@H](CO)[C@H](O)[C@H]1O", "note": "[STREPTOMYCIN]", "values": [{"measurement": "zone of inhibition at 5 µg/disc", "setting": "[1]", "value": 30, "unit": "mm"}, {"measurement": "zone of inhibition at 10 µg/disc", "setting": "[2]", "value": 40, "unit": "mm"}, {"measurement": "zone of inhibition at 1 µg/disc", "setting": "[3]", "value": 0, "unit": "mm"}]}
